Laboratory results: ChEMBL document CHEMBL1141593, “Acylpyrogallols as inhibitors of antiapoptotic Bcl-2 proteins” (J Med Chem, 2008)
Activity calls are given as the source filed them. The calls are words filed in the database; no cut-off is given here.

Key:
[1] = target: Apoptosis regulator Bcl-2 (Homo sapiens, UniProt P10415); assay: Inhibition of human Bcl-2 protein by ELISA
Outline: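 ELISA competitive binding to Bcl-2 using a biotinylated Bim peptide as competitor; IC50 values.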

[2] = target: Induced myeloid leukemia cell differentiation protein Mcl-1 (Homo sapiens, UniProt Q07820); assay: Inhibition of human Mcl-1 protein by fluorescence polarization assay
Outline: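 Mcl-1 binding by fluorescence-polarization competition assay; Ki values.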

MDA-MB-231 [3] = assay: Growth inhibition of human MDA-MB-231 2LMP cells after 4 days by WST-8 based assay; type: functional, cell-based; conditions: MDA-MB-231, 96 h
Outline: (§1)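 Cells grown with compound for 4 days, then cell growth read by WST-based assay; IC50 values. Both lines express high levels of Bcl-2, Bcl-xL and Mcl-1.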

PC-3 [4] = assay: Growth inhibition of human PC3 cells after 4 days by WST-8 based assay; type: functional, cell-based; conditions: PC-3, 96 h; outline: as §1
MDA-MB-231 [5] = assay: Induction of apoptosis in human MDA-MB-231 2LMP cells assessed as cell viability at 1 uM after 4 days by trypan blue exclusion assay; type: functional; conditions: MDA-MB-231, 96 h, read-out: Activity
Outline: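 Cell death scored by trypan blue exclusion after 4 days of exposure at 0.3, 1 and 3 µM; percentage of dead cells reported with ± error.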

PC-3 [6] = assay: Induction of apoptosis in human PC3 cells assessed as Cell viability after 4 days by trypan blue exclusion assay; type: functional, cell-based
MDA-MB-231 [7] = assay: Induction of apoptosis in human MDA-MB-231 2LMP cells assessed as cell viability by trypan blue exclusion assay; type: functional, cell-based; conditions: TDE = time-dependent effect
PC-3 [8] = assay: Induction of apoptosis in human PC3 cells assessed as cell viability by trypan blue exclusion assay; type: functional, cell-based; conditions: TDE = time-dependent effect
MDA-MB-231 [9] = assay: Induction of apoptosis in human MDA-MB-231 2LMP cells by annexin-5/propidium iodide assay; type: functional, cell-based
Outline: (§2)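 Four-day exposure, then apoptosis measured by annexin-V/propidium iodide staining and flow cytometry.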

PC-3 [10] = assay: Induction of apoptosis in human PC3 cells by annexin-5/propidium iodide assay; type: functional, cell-based; outline: as §2

Induced myeloid leukemia cell differentiation protein Mcl-1, sequence (Q07820 whole entry): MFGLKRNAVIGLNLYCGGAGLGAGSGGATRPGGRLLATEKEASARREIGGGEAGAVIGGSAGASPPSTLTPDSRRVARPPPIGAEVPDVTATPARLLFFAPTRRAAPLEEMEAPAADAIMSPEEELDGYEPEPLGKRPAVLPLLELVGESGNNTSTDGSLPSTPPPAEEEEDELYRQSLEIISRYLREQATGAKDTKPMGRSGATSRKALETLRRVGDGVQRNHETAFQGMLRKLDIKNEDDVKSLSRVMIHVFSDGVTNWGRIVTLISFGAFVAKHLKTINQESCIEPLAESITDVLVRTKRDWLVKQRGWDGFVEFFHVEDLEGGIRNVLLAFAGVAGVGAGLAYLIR
Apoptosis regulator Bcl-2, sequence (P10415 whole entry): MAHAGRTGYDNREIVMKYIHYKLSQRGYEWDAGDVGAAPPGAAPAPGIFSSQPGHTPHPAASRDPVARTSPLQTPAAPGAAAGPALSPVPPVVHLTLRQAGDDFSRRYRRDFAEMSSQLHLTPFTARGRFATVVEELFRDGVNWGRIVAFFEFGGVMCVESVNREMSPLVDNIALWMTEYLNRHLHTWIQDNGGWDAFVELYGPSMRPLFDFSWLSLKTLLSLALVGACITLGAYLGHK

SMILES	IC50 [1] [nM]	IC50 [2] [nM]	Ki [2] [nM]	IC50 (MDA-MB-231 [3]) [nM]	IC50 (PC-3 [4]) [nM]	viability at 1 µM (MDA-MB-231 [5]) [%]	Activity (PC-3 [6])	Activity (MDA-MB-231 [7])	Activity (PC-3 [8])	Activity (MDA-MB-231 [9])	Activity (PC-3 [10])
CC(C)c1cc(C(=O)c2ccc(Oc3ccccc3)cc2)c(O)c(O)c1O	3400	3060	380	12900	12400						
Cc1cc2c(C(C)C)c(O)c(O)c(C=O)c2c(O)c1-c1c(C)cc2c(C(C)C)c(O)c(O)c(C=O)c2c1O [GOSSYPOL]				3700	2500						
CC(C)C(=O)c1cc(C(=O)c2ccc(Oc3ccccc3)cc2)c(O)c(O)c1O	2600	2670	340	4500	5700						
O=C(c1ccc(Oc2ccccc2)cc1)c1cc(C(=O)c2nc3ccccc3s2)c(O)c(O)c1O	170	310	37	120	260	58	Dose-dependent effect	tde	tde	Active	Active
CC(C)c1cc(C(=O)c2ccccc2)c(O)c(O)c1O	41600	36500	4600	30700	39300						
O=C(c1ccc(Oc2ccccc2)cc1)c1cc(C(=O)c2cccc3ccccc23)c(O)c(O)c1O	290	1200	150	290	550						
